Measured values published in ChEMBL document CHEMBL5032518, “Discovery of a cryptic site at the interface 2 of TEAD - Towards a new family of YAP/TAZ-TEAD inhibitors” (Eur J Med Chem, 2021).
Values belong to the molecule of their own block, whether it stands above or below them. The source made the active and inactive calls. The calls are words filed in the database; no cut-off is given here.

How the values were obtained:
[1] = molecular target: T1, Transcriptional enhancer factor TEF-4 (Homo sapiens, UniProt Q15562); experiment: Binding affinity to eGFP-fused human TEAD2 (217 to 447 residues) expressed in CHO-K1 cells by microscale thermophoresis analysis
T1 sequence (Q15562 whole entry, the tested form may be a part): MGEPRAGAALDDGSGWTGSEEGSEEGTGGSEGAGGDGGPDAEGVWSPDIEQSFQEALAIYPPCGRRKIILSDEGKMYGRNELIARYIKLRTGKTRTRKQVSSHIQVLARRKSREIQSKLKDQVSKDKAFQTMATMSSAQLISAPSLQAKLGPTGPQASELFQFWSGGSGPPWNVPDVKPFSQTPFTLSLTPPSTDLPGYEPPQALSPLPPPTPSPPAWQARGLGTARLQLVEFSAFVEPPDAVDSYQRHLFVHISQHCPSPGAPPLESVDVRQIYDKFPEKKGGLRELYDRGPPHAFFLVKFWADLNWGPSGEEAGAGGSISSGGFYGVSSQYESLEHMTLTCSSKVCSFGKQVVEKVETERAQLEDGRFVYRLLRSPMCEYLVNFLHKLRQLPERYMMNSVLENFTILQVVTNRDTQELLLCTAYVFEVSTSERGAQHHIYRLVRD
How it was run: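 MST on GFP-labeled hTEAD2_217-447 in CHO-K1 cell lysate, MST power 40%. hYAP_50-102 used as control binder. Kd determined; triplicate runs on three independent cell cultures, mean ± SD.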

HEK293T = experiment: Inhibition of TEAD (unknown origin) transfected in HEK293T cells assessed as inhibition of TEAD transcriptional activity at 10 uM measured after 16 hrs by luciferase reporter gene assay; format: cell-based; details: Homo sapiens
How it was run: (§1)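 HEK293T cells transfected with a TEAD luciferase reporter (8xGTIIC-Luciferase) and treated at 10 µM for 16 h. References were dasatinib at 100 nM and MGH-CP1 at 10 µM. β-Galactosidase activity used both to normalize luciferase and to estimate cytotoxicity; viability also checked visually. At least three independent experiments in biological triplicate; Kruskal-Wallis tests.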

[2] = Inhibition of TEAD (unknown origin) transfected in HEK293T cells assessed as inhibition of TEAD transcriptional activity measured after 16 hrs by luciferase reporter gene assay; format: cell-based; details: Homo sapiens, HEK-293T
How it was run: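 HEK293T cells transfected with the 8xGTIIC-Luciferase TEAD reporter. Dose-response curves used to derive IC50, with luciferase normalized to β-galactosidase.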

MDA-MB-231 [3] = experiment: Inhibition of YAP/TAZ-TEAD interaction in human MDA-MB-231 cells assessed as reduction in AXL protein expression at 10 uM measured after 48 hrs by western blot analysis; format: cell-based
How it was run: (§2)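 MDA-MB-231 cells grown in DMEM with 0.2% heat-inactivated FBS and 2 mM L-glutamine, and exposed to 10 µM for 48 h, with dasatinib at 100 nM as control. Total extracts prepared in RIPA-based buffer with protease/phosphatase inhibitors, then Western blot. At least three independent experiments in biological triplicate.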

MDA-MB-231 [4] = experiment: Inhibition of YAP/TAZ-TEAD interaction in human MDA-MB-231 cells assessed as reduction in CTGF protein expression at 10 uM measured after 48 hrs by western blot analysis; format: cell-based; how it was run: as §2
MDA-MB-231 [5] = experiment: Inhibition of YAP/TAZ-TEAD interaction in human MDA-MB-231 cells assessed as reduction in Cyr61 protein expression at 10 uM measured after 48 hrs by western blot analysis; format: cell-based; how it was run: as §2
MDA-MB-231 [6] = experiment: Inhibition of YAP/TAZ-TEAD interaction in human MDA-MB-231 cells assessed as reduction in Survivin protein expression at 10 uM measured after 48 hrs by western blot analysis; format: cell-based; how it was run: as §2
MDA-MB-231 [7] = experiment: Inhibition of YAP/TAZ-TEAD interaction in human MDA-MB-231 cells assessed as reduction in AXL mRNA expression at 10 uM measured after 24 hrs by qRT-PCR analysis; format: cell-based
How it was run: (§3)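 MDA-MB-231 cells exposed to 10 µM for 24 h, with DMSO and dasatinib (100 nM) as controls. Total RNA purified, integrity checked on agarose gel. RT-qPCR with gene-specific primers; relative expression by 2^-ΔΔCt normalized to MAN2B1. At least triplicates; Kruskal-Wallis tests.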

MDA-MB-231 [8] = experiment: Inhibition of YAP/TAZ-TEAD interaction in human MDA-MB-231 cells assessed as reduction in CTGF mRNA expression at 10 uM measured after 24 hrs by qRT-PCR analysis; format: cell-based; how it was run: as §3
MDA-MB-231 [9] = experiment: Inhibition of YAP/TAZ-TEAD interaction in human MDA-MB-231 cells assessed as reduction in Cyr61 mRNA expression at 10 uM measured after 24 hrs by qRT-PCR analysis; format: cell-based; how it was run: as §3
MDA-MB-231 [10] = experiment: Antiproliferative activity against human MDA-MB-231 cells assessed as reduction in cell proliferation at 5 uM measured after 48 hrs by IncuCyte live-cell imaging assay; format: functional
How it was run: (§4)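 MDA-MB-231 cells plated in triplicate at low density (2.5 × 10³ cells/well) in low serum (0.2%). Test agent added at several concentrations 24 h after plating. Cell number tracked by live-cell imaging every 3 h for up to 72 h; independent triplicates, mean ± SD, n = 3.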

MDA-MB-231 [11] = experiment: Antiproliferative activity against human MDA-MB-231 cells assessed as reduction in cell proliferation at 10 uM measured after 48 hrs by IncuCyte live-cell imaging assay; format: functional; how it was run: as §4
HeLa [12] = experiment: Inhibition of YAP/TAZ-TEAD interaction in human HeLa cells assessed as reduction in AXL protein expression at 10 uM measured after 48 hrs by western blot analysis; format: cell-based
HeLa [13] = experiment: Inhibition of YAP/TAZ-TEAD interaction in human HeLa cells assessed as reduction in CTGF protein expression at 10 uM measured after 48 hrs by western blot analysis; format: cell-based
HeLa [14] = experiment: Inhibition of YAP/TAZ-TEAD interaction in human HeLa cells assessed as reduction in Cyr61 protein expression at 10 uM measured after 48 hrs by western blot analysis; format: cell-based
HeLa [15] = experiment: Inhibition of YAP/TAZ-TEAD interaction in human HeLa cells assessed as reduction in Survivin protein expression at 10 uM measured after 48 hrs by western blot analysis; format: cell-based
HeLa [16] = experiment: Inhibition of YAP/TAZ-TEAD interaction in human HeLa cells assessed as reduction in AXL mRNA expression at 10 uM measured after 24 hrs by qRT-PCR analysis; format: cell-based
HeLa [17] = experiment: Inhibition of YAP/TAZ-TEAD interaction in human HeLa cells assessed as reduction in CTGF mRNA expression at 10 uM measured after 24 hrs by qRT-PCR analysis; format: cell-based
HeLa [18] = experiment: Inhibition of YAP/TAZ-TEAD interaction in human HeLa cells assessed as reduction in Cyr61 mRNA expression at 10 uM measured after 24 hrs by qRT-PCR analysis; format: cell-based
SH-SY5Y [19] = experiment: Effect on AXL protein expression in human SH-SY5Y cells lacking YAP/TAZ expression at 10 uM measured after 48 hrs by western blot analysis; format: functional, cell-based
SH-SY5Y [20] = experiment: Effect on CTGF protein expression in human SH-SY5Y cells lacking YAP/TAZ expression at 10 uM measured after 48 hrs by western blot analysis; format: functional, cell-based
SH-SY5Y [21] = experiment: Effect on Cyr61 protein expression in human SH-SY5Y cells lacking YAP/TAZ expression at 10 uM measured after 48 hrs by western blot analysis; format: functional, cell-based
SH-SY5Y [22] = experiment: Effect on Survivin protein expression in human SH-SY5Y cells lacking YAP/TAZ expression at 10 uM measured after 48 hrs by western blot analysis; format: functional, cell-based
SH-SY5Y [23] = experiment: Effect on AXL mRNA expression in human SH-SY5Y cells lacking YAP/TAZ expression at 10 uM measured after 24 hrs by qRT-PCR analysis; format: functional, cell-based
SH-SY5Y [24] = experiment: Effect on CTGF mRNA expression in human SH-SY5Y cells lacking YAP/TAZ expression at 10 uM measured after 24 hrs by qRT-PCR analysis; format: functional, cell-based
SH-SY5Y [25] = experiment: Effect on Cyr61 mRNA expression in human SH-SY5Y cells lacking YAP/TAZ expression at 10 uM measured after 24 hrs by qRT-PCR analysis; format: functional, cell-based
HEK-293T = experiment: Cytotoxicity against human HEK293T cells transfected with TEAD assessed as reduction of beta-galactosidase activity at 10 uM measured after 16 hrs by luciferase reporter gene assay; format: cell-based; how it was run: as §1
[26] = Inhibition of TEAD (unknown origin) transfected in HEK293T cells assessed as inhibition of TEAD transcriptional activity measured after 24 hrs by luciferase reporter gene assay; format: cell-based; details: Homo sapiens, HEK-293T
[27] = Inhibition of TEAD4/Yap1 (unknown origin) interaction measured after 24 hrs by fluorescence polarization assay; set-up: species or system Homo sapiens
[28] = molecular target: T1, Transcriptional enhancer factor TEF-4; experiment: Binding affinity to external surface of N-terminal His6-tagged human TEAD2 (217 to 447 residues) expressed in Escherichia coli BL21(DE3) assessed as melting temperature by Nano Differential scanning fluorometry
How it was run: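 Thermal stability of hTEAD2_217-447 measured by NanoDSF, which reads intrinsic aromatic-residue fluorescence, with and without ligand.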

- Kd [1]: 35 µM
- IC50 [2]: 4.5 µM
Compound: CCOC(=O)c1cn(CCCCN)nc1-c1ccc(Cl)c(Cl)c1
- inhibition (HEK293T): Active
- inhibition (MDA-MB-231 [3]): Active
- inhibition (MDA-MB-231 [4]): Active
- inhibition (MDA-MB-231 [5]): Active
- inhibition (MDA-MB-231 [6]): Active
- inhibition (MDA-MB-231 [7]): Active
- inhibition (MDA-MB-231 [8]): Active
- inhibition (MDA-MB-231 [9]): Active
- inhibition at 5 µM (MDA-MB-231 [10]): 40%
- inhibition at 10 µM (MDA-MB-231 [11]): 60%
- inhibition (HeLa [12]): Active
- inhibition (HeLa [13]): Active
- inhibition (HeLa [14]): Active
- inhibition (HeLa [15]): Active
- inhibition (HeLa [16]): Active
- inhibition (HeLa [17]): Active
- inhibition (HeLa [18]): Active
- Activity (SH-SY5Y [19]): inactive
- Activity (SH-SY5Y [20]): inactive
- Activity (SH-SY5Y [21]): inactive
- Activity (SH-SY5Y [22]): inactive
- Activity (SH-SY5Y [23]): inactive
- Activity (SH-SY5Y [24]): inactive
- Activity (SH-SY5Y [25]): inactive

Compound: NCCCCn1cc(C(=O)NCCc2ccccc2)c(-c2ccc(Cl)c(Cl)c2)n1
- Activity (HEK-293T): Toxic

- IC50 [26]: 1.7 µM
Compound: COc1ccc2c(c1)/C(=N/NC(=O)c1nnn(-c3ccccc3N)c1-c1ccc(Cl)c(Cl)c1)C(=O)N2

- IC50 [26]: 6.5 µM
Compound: Nc1nonc1-n1nnc(C(=O)N/N=C2\C(=O)Nc3ccccc32)c1-c1ccc(Cl)c(Cl)c1

Compound: O=C(O)CCn1cc(C(=O)NCc2ccccc2)c(-c2ccc(Cl)c(Cl)c2)n1
- inhibition (HEK293T): inactive

- EC50 [27]: 5.9 µM
Compound: O=C(CCl)c1ccccc1Nc1cccc(C(F)(F)F)c1

Compound: NCCCCn1cc(C(=O)NCc2ccccc2)c(-c2ccc(Cl)c(Cl)c2)n1
- Activity (HEK-293T): Toxic

- Kd [1]: 5.1 µM
Compound: O=C(O)CCn1cc(C(=O)NCCc2ccccc2)c(-c2ccc(Cl)c(Cl)c2)n1
- inhibition (HEK293T): inactive

Compound: NCCn1cc(C(=O)NCc2ccccc2)c(-c2ccc(Cl)c(Cl)c2)n1
- Activity (HEK-293T): Toxic

- Tm [28]: 50.3 °C
Compound: O=C(O)c1cccnc1Nc1cccc(C(F)(F)F)c1

Compound: CCOC(=O)c1cn(CCCN)nc1-c1ccc(Cl)c(Cl)c1
- inhibition (HEK293T): Active

Compound: NCCCn1cc(C(=O)NCc2ccccc2)c(-c2ccc(Cl)c(Cl)c2)n1
- Activity (HEK-293T): Toxic

- Kd [1]: 4.6 µM
Compound: O=C(O)CCCn1cc(C(=O)NCc2ccccc2)c(-c2ccc(Cl)c(Cl)c2)n1
- inhibition (HEK293T): inactive

Compound: O=C(O)CCCn1cc(C(=O)NCCc2ccccc2)c(-c2ccc(Cl)c(Cl)c2)n1
- inhibition (HEK293T): inactive

Compound: NCCCn1cc(C(=O)NCCc2ccccc2)c(-c2ccc(Cl)c(Cl)c2)n1
- Activity (HEK-293T): Toxic
